Assay [1] addresses T1, Sialidase (Clostridium perfringens, UniProt P10481).
T1 sequence (P10481 whole entry): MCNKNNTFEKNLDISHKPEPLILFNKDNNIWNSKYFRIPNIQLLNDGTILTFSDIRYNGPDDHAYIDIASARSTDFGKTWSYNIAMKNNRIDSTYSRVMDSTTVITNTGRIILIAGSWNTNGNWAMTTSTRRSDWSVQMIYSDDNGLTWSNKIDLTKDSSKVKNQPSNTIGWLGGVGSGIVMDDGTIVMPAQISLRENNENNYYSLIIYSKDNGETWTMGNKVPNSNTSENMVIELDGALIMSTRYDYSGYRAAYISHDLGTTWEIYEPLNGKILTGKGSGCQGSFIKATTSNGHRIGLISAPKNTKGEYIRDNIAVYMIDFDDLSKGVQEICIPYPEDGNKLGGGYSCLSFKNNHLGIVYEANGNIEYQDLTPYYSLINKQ
Kind of assay: Noncompetitive inhibition of Clostridium perfringens neuraminidase. The procedure, abridged: (§1)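 Kinetics run in acetate-buffer 4-MU-NANA fluorometric assay without stop solution, product read immediately at ex 360/em 440 nm across substrate and inhibitor concentrations. Mode assigned from Lineweaver–Burk and Dixon plots; Ki from x-axis intersection of lines.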

Assay [2] has as its target T2, Sialidase (Clostridium perfringens) (UniProt P10481).
T2 sequence (whole entry): T1 sequence (P10481 whole entry)
Description: Reversible inhibition of Clostridium perfringens neuraminidase at 0.1 times IC50 pre-incubated for 15 mins by spectrofluorimetry. The procedure, abridged:
(§2)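 Reversibility by jump dilution: enzyme pre-incubated 15 min with compound at 100-fold assay enzyme level (0.125 U/mL), then diluted 1/100 into acetate buffer with substrate. Progress curves of fluorescence over 30 min compared with enzyme pre-incubated and diluted without compound.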

Assay [3] has as its target T2, Sialidase (Clostridium perfringens). Kind of assay: Inhibition of Clostridium perfringens neuraminidase at 0.1 times IC50 by spectrofluorimetry. Put shortly:
as §2

Assay [4] shares this target. Description: Noncompetitive inhibition of Clostridium perfringens neuraminidase by Lineweaver-Burke plot analysis.
The target is the same in assay [5]. Description: Inhibition of Clostridium perfringens neuraminidase at 10 times IC50 by spectrofluorimetry. The procedure, abridged: as §2
For assay [6] the target is unchanged. Kind of assay: (§3) Inhibition of Clostridium perfringens neuraminidase assessed as inhibition of 4-MU-NANA hydrolysis after 10 mins by spectrofluorimetry. Put shortly: (§4)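 Enzyme at 0.05 U/mL in 0.04 M sodium acetate pH 5.0 with compound (DMSO stock diluted in buffer) and 4-MU-NANA (1 mM stock); 10 min at 37 °C. Stopped with 0.1 M glycine–NaOH pH 10.4; 4-methylumbelliferone read at ex 360/em 440 nm. IC50 from regression, mean ± SD of three replicates.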

Assay [7] has as its target T1, Sialidase. The assay is described as §3. Put shortly: as §4
Assay [8] addresses T2, Sialidase (Clostridium perfringens). Description: Reversible inhibition of Clostridium perfringens neuraminidase at 10 times IC50 pre-incubated for 15 mins by spectrofluorimetry. Put shortly:
as §2

For assay [9], the target named is Sialidase (Vibrio cholerae serotype O1 (strain ATCC 39315 / El Tor Inaba N16961)) (UniProt P0C6E9). Description: (§5) Inhibition of Vibrio cholerae neuraminidase assessed as inhibition of 4-MU-NANA hydrolysis after 30 mins by spectrofluorimetry. Put shortly:
(§6)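 V. cholerae enzyme (8.3 U) with compound in 50 mM MES, 6 mM CaCl2, pH 5.6, pre-incubated 30 min at 37 °C with shaking. 4-MU-NANA added at 25 µM final, 30 min at 37 °C, then quenched with 0.25 M glycine pH 10.0. Read at ex 360/em 440 nm, blank-corrected, expressed as % of no-inhibitor control, at least triplicate.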

In assay [10] the target is Sialidase (Vibrio cholerae serotype O1 (strain ATCC 39315 / El Tor Inaba N16961), UniProt P0C6E9). The assay is described as §5. The procedure, abridged: as §6
In assay [11] the target is T2, Sialidase (Clostridium perfringens). Description: Noncompetitive inhibition of Clostridium perfringens neuraminidase by Dixon plot analysis. The procedure, abridged:
(§7)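 Dixon plots of 1/v against [I] at each substrate concentration, rates from unquenched fluorometric 4-MU-NANA hydrolysis (ex 360/em 440 nm); Ki read from the x-axis value where lines intersect.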

In assay [12] the target is Sialidase (Vibrio cholerae serotype O1 (strain ATCC 39315 / El Tor Inaba N16961)) (UniProt P0C6E9). Kind of assay: Inhibition of Vibrio cholerae neuraminidase assessed as inhibition of 4-MU-NANA hydrolysis at 30 ug/mL after 10 mins by spectrofluorimetry.
For assay [13], the target named is T2, Sialidase (Clostridium perfringens). The conditions noted are these: 20 ug/mL.
The target of assay [14] is T1, Sialidase. Kind of assay: Competitive inhibition of Clostridium perfringens neuraminidase. Put shortly:
as §1

Assay [15] deals with T2, Sialidase (Clostridium perfringens). Kind of assay: Competitive inhibition of Clostridium perfringens neuraminidase by Lineweaver-Burke plot analysis.
Assay [16] shares this target. Kind of assay: Competitive inhibition of Clostridium perfringens neuraminidase by Dixon plot analysis. Put shortly: as §7

The results in this text go back to ChEMBL document CHEMBL1157932, “Prenylated pterocarpans as bacterial neuraminidase inhibitors” (Bioorg Med Chem, 2010).

Usually Ki stands for a measure of affinity in units of concentration, obtained from inhibition or displacement. One may read the inhibition as how much of the control response was suppressed. A word on the IC50: it is the concentration that gives 50% inhibition.

The source made the active and inactive calls. The calls are words filed in the database; no cut-off is given here.

Chain of Sialidase (Vibrio cholerae serotype O1 (strain ATCC 39315 / El Tor Inaba N16961), UniProt P0C6E9) (P0C6E9 whole entry, one chain of several): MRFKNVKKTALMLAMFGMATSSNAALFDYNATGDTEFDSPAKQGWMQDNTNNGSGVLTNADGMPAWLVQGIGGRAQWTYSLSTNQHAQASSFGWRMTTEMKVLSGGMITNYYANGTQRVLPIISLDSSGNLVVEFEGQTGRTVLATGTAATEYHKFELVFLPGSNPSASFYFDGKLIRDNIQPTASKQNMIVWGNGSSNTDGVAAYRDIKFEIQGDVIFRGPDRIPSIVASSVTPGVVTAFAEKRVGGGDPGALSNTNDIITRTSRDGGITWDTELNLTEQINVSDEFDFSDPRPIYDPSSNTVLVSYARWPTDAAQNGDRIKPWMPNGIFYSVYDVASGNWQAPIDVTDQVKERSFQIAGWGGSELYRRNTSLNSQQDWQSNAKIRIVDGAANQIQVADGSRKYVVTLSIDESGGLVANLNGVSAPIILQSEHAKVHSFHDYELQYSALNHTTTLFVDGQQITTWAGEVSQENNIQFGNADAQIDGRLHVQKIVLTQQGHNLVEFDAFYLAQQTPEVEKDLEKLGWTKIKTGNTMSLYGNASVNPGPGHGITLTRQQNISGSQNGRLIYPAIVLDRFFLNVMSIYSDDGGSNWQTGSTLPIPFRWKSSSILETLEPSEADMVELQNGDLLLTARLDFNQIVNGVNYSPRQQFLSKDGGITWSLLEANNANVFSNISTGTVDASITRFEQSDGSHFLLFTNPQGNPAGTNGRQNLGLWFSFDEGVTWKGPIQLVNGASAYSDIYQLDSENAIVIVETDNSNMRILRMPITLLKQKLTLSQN
Chain of Sialidase (Vibrio cholerae serotype O1 (strain ATCC 39315 / El Tor Inaba N16961)) (P0C6E9 whole entry, one chain of several): as above

Regarding `CC(C)=CCc1cc2c(cc1O)OC[C@@]1(O)c3ccc4c(c3O[C@@H]21)C=CC(C)(C)O4` [ERYSUBIN E], the affinity in [1] corresponds to a Ki of 240 nM. Moreover, the inhibition result in [2], in assay [4], in [8] and in [11] was “Active” throughout. Moreover, the results for the inhibition in [3] and in assay [5] were 9% and 91%, respectively. In addition, the Activity result in assay [6] and in assay [9] was “Dose-dependent effect” in each case. The IC50 in assay [7] worked out at 1.3 µM; in assay [10], 19.5 µM.

On to `CC1(C)C=Cc2cc3c(cc2O1)O[C@H]1c2ccc(O)cc2OC[C@@H]31` [ISONEORAUTENOL], for which the Ki in [1] came to 11000 nM. For the same compound, the inhibition result in assay [2], in assay [4], in [8] and in assay [11] was “Active” each time. In addition, the inhibition in [3] amounted to 9%; in assay [5], 91%. The Activity entry in [6] and in assay [9] was “Dose-dependent effect” each time. The figures for the IC50 in assay [7] and in assay [10] were 14.1 µM and 64.8 µM, respectively.

In turn, `CC(C)=CCc1cc2c(cc1O)O[C@H]1c3ccc(O)cc3OC[C@@H]21` [SOPHORAPTEROCARPAN A] yielded an inhibition constant Ki in [1] of 1780 nM. Also, the inhibition entry in [2], in assay [4], in assay [8] and in assay [11] was “Active” each time. Also, the inhibition in assay [3] was found to be 9%; in assay [5], 91%. In addition, the Activity result in [6] is “Dose-dependent effect”. Also, the half-maximal inhibitory concentration (IC50) in assay [7] is 2.01 µM; in [10], 11.6 µM.

`CC1(C)C=Cc2cc3c(cc2O1)OC[C@H]1c2ccc(O)cc2O[C@@H]31` [NEORAUTENOL]: the affinity in assay [1] corresponds to a Ki of 21700 nM. The inhibition entry in [2], in assay [4], in [8] and in assay [11] was “Active” throughout. Besides, the inhibition stood at 9% in assay [3] and 91% in assay [5]. In addition, the Activity result in assay [6] and in [9] was “Dose-dependent effect” each time. In addition, the values for the half-maximal inhibitory concentration (IC50) in assay [7] and in assay [10] were 19.8 µM and 53.1 µM, respectively.

As to `O=c1c(O)c(-c2ccc(O)c(O)c2)oc2cc(O)cc(O)c12` [QUERCETIN], the inhibition in [12] came out at 29.3%; in assay [13] it was 48.9%. Further, the Activity result in assay [6] was “Dose-dependent effect”. For the same compound, the half-inhibitory concentration (IC50) in [7] stood at 25.3 µM.

On to `CC(C)=CCc1c(O)ccc2c1O[C@H]1c3cc4c(cc3OC[C@@H]21)OC(C)(C)C(O)C4` (stereo partly specified) [ERYTHRIBYSSIN L], for which, in assay [1], the affinity, expressed as Ki, was 4130 nM. Besides, the inhibition result in assay [2], in assay [4], in [8] and in assay [11] was “Active” throughout. In addition, the inhibition in assay [3] worked out at 9%; in [5], 91%. Besides, in assay [6], the Activity entry is “Dose-dependent effect”. The IC50 in assay [7] turned out to be 2.79 µM; in assay [10], 27.1 µM.

As to `COc1ccc2c3c(oc2c1CC=C(C)C)-c1ccc(O)cc1OC3` [ERYVARIN D], in [1], the Ki was 2550 nM. Besides, the results for the IC50 in assay [7] and in [10] were 2.09 µM and 3.3 µM, respectively. The Activity result in [9] was “Dose-dependent effect”.

Compound `COc1ccc2c(c1CC=C(C)C)O[C@H]1c3cc(CC=C(C)C)c(O)cc3OC[C@@]21O` [ERYSTAGALLIN A] registered a Ki in assay [1] of 1800 nM. Further, the inhibition entry in assay [2], in [4], in assay [8] and in [11] was “Active” each time. Also, the inhibition in [3] is 9%; in [5], 91%. Moreover, the Activity entry in assay [6] and in assay [9] was “Dose-dependent effect” throughout. For the same compound, the IC50 in [7] was 2.04 µM; in assay [10], 27.7 µM.

Compound `COc1ccc2c(c1CC=C(C)C)O[C@H]1c3ccc(O)cc3OC[C@@]21O` [ERYTHRABYSSIN I] returned an inhibition constant (Ki) in [1] of 310 nM. Further, the inhibition result in assay [2], in [4], in assay [8] and in assay [11] was “Active” throughout. Moreover, the inhibition stood at 9% in assay [3] and 91% in [5]. Further, the Activity entry in assay [6] and in assay [9] was “Dose-dependent effect” throughout. In addition, the 50% inhibitory concentration (IC50) in [7] turned out to be 2.28 µM; in [10], 22 µM.

For the compound `CC1(C)Oc2ccc3c(c2CC1O)O[C@H]1c2ccc(O)cc2OC[C@@H]31` (stereo partly specified) [ERYTHRIBYSSIN D], the inhibition result in assay [2] and in assay [8] was “Active” throughout. Moreover, the inhibition was 9% in assay [3] and 91% in [5]. Also, the Activity result in assay [6] and in assay [9] was “Dose-dependent effect” in each case. Further, the IC50 worked out at 77.1 µM in assay [7] and 46.2 µM in [10].

As to `CC1(C)Oc2ccc3c(c2CC1O)O[C@@H]1c2ccc(O)cc2OC[C@H]31` (stereo partly specified) [ERYTHRIBYSSIN M], the inhibition entry in [2] and in [8] was “Active” throughout. Besides, the inhibition turned out to be 9% in assay [3] and 91% in assay [5]. Besides, the Activity result in assay [6] and in assay [9] was “Dose-dependent effect” throughout. Further, the values for the IC50 in assay [7] and in assay [10] were 205 µM and 77.7 µM, respectively.

As to `CC(C)=CCc1c(O)ccc2c3c(oc12)-c1cc(C=O)c(O)cc1OC3` [ERYTHRIBYSSIN O], the affinity in assay [1], expressed as Ki, was 1210 nM. Besides, the inhibition entry in assay [2], in [4], in [8] and in [11] was “Active” throughout. Further, the inhibition was 9% in assay [3] and 91% in assay [5]. Further, the Activity result in assay [6] and in assay [9] was “Dose-dependent effect” each time. In addition, the figures for the IC50 in assay [7] and in assay [10] were 1.32 µM and 0.35 µM, respectively.

In assay [1], `Oc1ccc2c(c1)O[C@H]1c3ccc(O)cc3OC[C@@H]21` came in with a Ki of 3830 nM. Moreover, the inhibition result in assay [2], in [4], in assay [8] and in [11] was “Active” throughout. Further, the inhibition turned out to be 9% in assay [3] and 91% in assay [5]. For the same compound, the Activity result in assay [6] and in assay [9] was “Dose-dependent effect” in each case. In addition, the IC50 in [7] was 6.39 µM; in assay [10], 29.5 µM.

Consider `CC1(C)C=Cc2c(ccc3c2O[C@H]2c4ccc(O)cc4OC[C@@H]32)O1` [PHASEOLIN], for which the inhibition constant (Ki) in assay [14] amounted to 4.84 µM. In addition, the IC50 amounted to 33.6 µM in [7] and 31.4 µM in [10]. For the same compound, in assay [9], the Activity result was “Dose-dependent effect”.

As to `CC(C)=CCc1cc2c(cc1O)OC[C@H]1c3ccc4c(c3O[C@@H]21)CC(O)C(C)(C)O4` (stereo partly specified) [ERYSUBIN D], the inhibition result in assay [15], in assay [2], in assay [16] and in assay [8] was “Active” in each case. In addition, the results for the inhibition in [3] and in assay [5] were 9% and 91%, respectively. For the same compound, the Ki in [14] was found to be 15.2 µM. For the same compound, the Activity entry in assay [6] and in assay [9] was “Dose-dependent effect” throughout. Besides, the IC50 in [7] and in assay [10] was 26.4 µM throughout.
